Reference: ChEMBL document CHEMBL2346589, “Fragment-based drug discovery of 2-thiazolidinones as inhibitors of the histone reader BRD4 bromodomain” (J Med Chem, 2013)
Blank lines part the entries; values can stand above or below the compound they belong to.

Columns and labels:
[1] = target: T1, Bromodomain-containing protein 4 (Homo sapiens, UniProt O60885); test: Displacement of FITC-labeled (+)-JQ1 from bromodomain BRD4(1) (unknown origin) expressed in Escherichia coli BL21(DE3) after 4 hrs by fluorescence anisotropy assay
In short: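 BRD4(1), His6-tagged, expressed in E. coli BL21(DE3) codon plus RIL, Ni-NTA purified, tag removed with TEV, then gel filtration. Varied compound concentrations, DMSO 5‰ final. 4 h equilibration in the dark at room temperature. IC50 from two independent experiments.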

[2] = target: T1, Bromodomain-containing protein 4; test: Inhibition of bromodomain BRD4-mediated c-myc mRNA expression in human HT-29 cells at 10 uM after 24 hrs by RT-qPCR analysis relative to control; type: cell-based
In short: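 HT-29 cells (McCoy's 5A, 10% FBS, 37 °C, 5% CO2) seeded in six-well plates overnight, then exposed 24 h to compound at 10 μM final (DMSO stock diluted in saline). Total RNA extracted with Trizol, reverse-transcribed, and quantified by RT-qPCR. c-myc levels normalised to β-actin and expressed relative to untreated control. Three independent experiments, mean ± SD.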

HT-29 = test: Growth inhibition of human HT-29 cells after 72 hrs by sulforhodamine B assay; type: functional; conditions: HT-29, 72 h
In short: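 HT-29 cells in McCoy's 5A with 10% FBS at 37 °C, 5% CO2. DMSO stocks (0.01 mol/L) diluted in normal saline. Graded concentrations applied in triplicate for 72 h, then SRB staining with A560 read-out. Inhibition rate from A560 treated/control. GI50 from four independent experiments, mean ± SD.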

[3] = target: T1, Bromodomain-containing protein 4; test: Displacement of FITC-labeled (+)-JQ1 from bromodomain BRD4(1) (unknown origin) expressed in Escherichia coli BL21(DE3) at 50 uM after 4 hrs by fluorescence anisotropy assay relative to control
In short: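 Same BRD4(1) fluorescence anisotropy competition set-up: 45 nM protein, 5 nM FITC-(+)-JQ1 tracer, HEPES pH 7.4/CHAPS buffer, 4 h in the dark at room temperature, ex 485/em 530 nm. Single ligand concentration of 50 μM, reported as percent inhibition.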

CYP2C19 = CYP2C19 (Homo sapiens, UniProt P33261); test: Inhibition of CYP2C19 (unknown origin)-mediated mephenytoin metabolite conversion at 10 uM after 20 mins relative to control; type: ADME; conditions: probe mephenytoin
Sequence of CYP2C19 (P33261 whole entry): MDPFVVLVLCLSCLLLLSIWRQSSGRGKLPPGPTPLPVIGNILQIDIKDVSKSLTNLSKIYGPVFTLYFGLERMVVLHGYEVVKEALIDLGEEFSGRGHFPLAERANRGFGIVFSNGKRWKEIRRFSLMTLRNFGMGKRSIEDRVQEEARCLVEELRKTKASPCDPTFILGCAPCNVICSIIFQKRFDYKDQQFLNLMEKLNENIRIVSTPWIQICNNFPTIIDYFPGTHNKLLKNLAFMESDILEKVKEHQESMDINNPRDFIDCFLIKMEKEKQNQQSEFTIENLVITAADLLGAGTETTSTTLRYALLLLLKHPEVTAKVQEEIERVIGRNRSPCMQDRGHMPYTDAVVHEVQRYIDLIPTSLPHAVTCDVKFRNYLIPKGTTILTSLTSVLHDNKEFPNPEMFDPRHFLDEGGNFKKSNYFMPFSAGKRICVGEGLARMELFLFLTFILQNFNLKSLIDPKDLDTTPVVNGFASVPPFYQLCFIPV
In short: (§1)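 Human liver microsomes at 0.2 mg/mL in 100 mM phosphate pH 7.4 with 1 mM NADPH. Probe cocktail: midazolam 10 μM, dextromethorphan 10 μM, diclofenac 20 μM, phenacetin 100 μM, mephenytoin 100 μM. Test compound at 10 μM; PBS as negative control. 5 min preincubation at 37 °C, then 20 min reaction started with an NADPH-generating system. Metabolite formation expressed relative to PBS.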

CYP1A2 = target: T2, CYP1A2 (Homo sapiens, UniProt P05177); test: Inhibition of CYP1A2 (unknown origin)-mediated phenacetin metabolite conversion at 10 uM after 20 mins relative to control; type: ADME; conditions: probe phenacetin; in short: as §1
T2 sequence (P05177 whole entry): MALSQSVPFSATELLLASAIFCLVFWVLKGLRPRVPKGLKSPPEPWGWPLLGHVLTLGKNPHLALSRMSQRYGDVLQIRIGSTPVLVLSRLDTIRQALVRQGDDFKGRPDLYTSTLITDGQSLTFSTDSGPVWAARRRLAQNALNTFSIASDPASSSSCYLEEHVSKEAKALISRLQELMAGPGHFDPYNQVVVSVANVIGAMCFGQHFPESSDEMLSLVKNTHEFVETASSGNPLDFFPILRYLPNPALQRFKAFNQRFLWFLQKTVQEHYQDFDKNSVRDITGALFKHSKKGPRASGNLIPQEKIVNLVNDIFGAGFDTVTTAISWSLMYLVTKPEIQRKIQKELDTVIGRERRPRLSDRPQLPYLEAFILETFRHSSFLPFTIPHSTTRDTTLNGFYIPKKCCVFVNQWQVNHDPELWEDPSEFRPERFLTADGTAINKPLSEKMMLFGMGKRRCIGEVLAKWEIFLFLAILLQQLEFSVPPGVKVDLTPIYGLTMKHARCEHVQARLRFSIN

CYP2C9 = CYP2C9 (Homo sapiens, UniProt P11712); test: Inhibition of CYP2C9 (unknown origin)-mediated diclofenac metabolite conversion at 10 uM after 20 mins relative to control; type: ADME; conditions: probe diclofenac; in short: as §1
Sequence of CYP2C9 (P11712 whole entry): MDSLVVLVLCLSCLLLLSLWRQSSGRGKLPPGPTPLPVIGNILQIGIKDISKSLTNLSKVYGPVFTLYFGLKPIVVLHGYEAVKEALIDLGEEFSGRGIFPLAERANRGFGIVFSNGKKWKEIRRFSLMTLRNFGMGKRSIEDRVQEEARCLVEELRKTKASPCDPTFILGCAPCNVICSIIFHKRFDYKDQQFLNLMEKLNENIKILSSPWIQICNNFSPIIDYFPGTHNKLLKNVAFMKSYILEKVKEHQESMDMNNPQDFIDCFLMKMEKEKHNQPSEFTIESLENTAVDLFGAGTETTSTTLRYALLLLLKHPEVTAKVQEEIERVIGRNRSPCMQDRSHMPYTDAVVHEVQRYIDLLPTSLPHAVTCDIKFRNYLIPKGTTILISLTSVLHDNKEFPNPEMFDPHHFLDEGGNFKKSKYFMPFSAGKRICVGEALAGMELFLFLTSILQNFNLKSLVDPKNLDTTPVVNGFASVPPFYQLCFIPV

CYP2D6 = CYP2D6 (Homo sapiens, UniProt P10635); test: Inhibition of CYP2D6 (unknown origin)-mediated dextromethorphan metabolite conversion at 10 uM after 20 mins relative to control; type: ADME; conditions: probe dextromethorphan; in short: as §1
Sequence of CYP2D6 (P10635 whole entry): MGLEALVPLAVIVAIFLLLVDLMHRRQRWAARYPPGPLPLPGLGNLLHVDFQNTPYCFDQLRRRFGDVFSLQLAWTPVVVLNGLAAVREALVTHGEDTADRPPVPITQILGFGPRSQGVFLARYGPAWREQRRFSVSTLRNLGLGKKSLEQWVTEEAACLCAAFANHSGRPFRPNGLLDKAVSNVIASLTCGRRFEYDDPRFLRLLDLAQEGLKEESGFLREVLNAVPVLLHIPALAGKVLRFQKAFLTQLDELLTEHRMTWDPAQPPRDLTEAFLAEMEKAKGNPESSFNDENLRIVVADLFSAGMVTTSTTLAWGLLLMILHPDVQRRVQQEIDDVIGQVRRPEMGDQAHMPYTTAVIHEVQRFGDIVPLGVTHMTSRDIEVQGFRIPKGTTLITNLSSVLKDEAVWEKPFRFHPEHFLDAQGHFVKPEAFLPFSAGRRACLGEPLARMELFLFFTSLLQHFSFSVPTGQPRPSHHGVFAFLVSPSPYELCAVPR

CYP3A4 = CYP3A4 (Homo sapiens, UniProt P08684); test: Inhibition of CYP3A4 (unknown origin)-mediated midazolam metabolite conversion at 10 uM after 20 mins relative to control; type: ADME; conditions: probe midazolam; in short: as §1
Sequence of CYP3A4 (P08684 whole entry): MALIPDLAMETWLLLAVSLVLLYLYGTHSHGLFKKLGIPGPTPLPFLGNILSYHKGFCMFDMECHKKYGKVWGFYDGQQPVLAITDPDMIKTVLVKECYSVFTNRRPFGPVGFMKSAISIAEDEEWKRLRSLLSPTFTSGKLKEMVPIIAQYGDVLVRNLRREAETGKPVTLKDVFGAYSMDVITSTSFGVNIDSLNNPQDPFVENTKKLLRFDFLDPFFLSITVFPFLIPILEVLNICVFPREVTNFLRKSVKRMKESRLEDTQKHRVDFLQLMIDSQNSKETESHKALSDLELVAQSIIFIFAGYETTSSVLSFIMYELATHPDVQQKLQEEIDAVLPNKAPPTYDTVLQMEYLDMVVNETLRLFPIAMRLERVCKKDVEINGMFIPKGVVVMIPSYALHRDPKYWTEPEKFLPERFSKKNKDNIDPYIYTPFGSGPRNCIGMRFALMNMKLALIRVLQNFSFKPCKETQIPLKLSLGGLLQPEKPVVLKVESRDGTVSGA

[4] = Intrinsic clearance in mouse liver microsomes at 1 uM after 5 mins by LC/MS/MS analysis; type: ADME, Microsome; conditions: read-out: CLH
[5] = Intrinsic clearance in human liver microsomes at 1 uM after 5 mins by LC/MS/MS analysis; type: ADME, Microsome; conditions: read-out: CLH
In short: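 Liver microsomes at 0.5 mg/mL with 1 μM compound in 0.1 M phosphate pH 7.4, 1 mM EDTA, 5 mM MgCl2. Preincubated 5 min at 37 °C, then started with 1 mM NADPH. Sampled at 0, 5, 10 and 30 min, quenched with cold acetonitrile. Parent remaining measured by LC/MS/MS.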

SMILES: O=c1[nH]c(-c2cccc(Cl)c2)cs1
IC50 [1]: 24 µM

SMILES: O=c1[nH]c(-c2cccc(NS(=O)(=O)c3cccnc3)c2)cs1
IC50 [1]: 10 µM

SMILES: O=c1[nH]c(-c2ccc(NS(=O)(=O)c3cccs3)cc2)cs1
inhibition [3]: 38.6%

SMILES: Nc1cccc(-c2csc(=O)[nH]2)c1
IC50 [1]: 42 µM

SMILES: O=c1[nH]c(-c2cccc(NS(=O)(=O)Cc3ccccc3)c2)cs1
IC50 [1]: 4.1 µM

SMILES: Nc1ccc(-c2csc(=O)[nH]2)cc1
IC50 [1]: 51 µM

SMILES: O=c1[nH]c(-c2cccc(NCCc3ccccc3)c2)cs1
IC50 [1]: 22.8 µM

SMILES: O=C(Nc1cc(-c2csc(=O)[nH]2)ccc1NS(=O)(=O)Cc1ccccc1)C1CCCC1
inhibition [3]: 20.2%

SMILES: Nc1ccc(-c2csc(=O)[nH]2)cc1O
IC50 [1]: 23.8 µM

SMILES: O=c1[nH]c(-c2cccc(NS(=O)(=O)c3cccc4cccnc34)c2)cs1
inhibition [3]: 45.7%

SMILES: O=C(Nc1cc(NS(=O)(=O)c2cccs2)cc(-c2csc(=O)[nH]2)c1)c1cccs1
inhibition at 20 min, 10 µM (CYP2C19): 39%
inhibition at 20 min, 10 µM (CYP1A2): 29%
inhibition at 20 min, 10 µM (CYP2C9): 41%
inhibition at 20 min, 10 µM (CYP2D6): 20%
inhibition at 20 min, 10 µM (CYP3A4): 8%
microsomal CLint at 1 µM [4]: 52 µL/min/mg
microsomal CLint at 1 µM [5]: 18 µL/min/mg

SMILES: COc1ccc(S(=O)(=O)Nc2cccc(-c3csc(=O)[nH]3)c2)cc1
IC50 [1]: 4.4 µM

SMILES: O=C(Cc1ccccc1)Nc1cccc(-c2csc(=O)[nH]2)c1
inhibition [3]: 45.6%

SMILES: Nc1cc(N)cc(-c2csc(=O)[nH]2)c1
IC50 [1]: 50.7 µM

SMILES: O=c1[nH]c(-c2cccc(NS(=O)(=O)c3cccs3)c2)cs1
inhibition at 20 min, 10 µM (CYP2C19): 36%
inhibition at 20 min, 10 µM (CYP1A2): 16%
inhibition at 20 min, 10 µM (CYP2C9): 34%
inhibition at 20 min, 10 µM (CYP2D6): 22%
inhibition at 20 min, 10 µM (CYP3A4): 17%
microsomal CLint at 1 µM [4]: 120 µL/min/mg
microsomal CLint at 1 µM [5]: 24 µL/min/mg
IC50 [1]: 4.1 µM

Next, values leading:

inhibition [2]: > 50%
GI50 (HT-29): 37.3 µM
IC50 [1]: 2.6 µM
SMILES: Nc1cc(NS(=O)(=O)c2cccs2)cc(-c2csc(=O)[nH]2)c1

IC50 [1]: 0.57 µM
SMILES: O=C(CCc1ccccc1)Nc1cc(NS(=O)(=O)c2cccs2)cc(-c2csc(=O)[nH]2)c1

IC50 [1]: 3.3 µM
SMILES: O=c1[nH]c(-c2ccc(NS(=O)(=O)c3cccs3)c(O)c2)cs1

IC50 [1]: 2.4 µM
SMILES: CCCC(=O)Nc1cc(-c2csc(=O)[nH]2)ccc1NS(=O)(=O)c1cccs1

IC50 [1]: 3.5 µM
SMILES: O=C(Cc1ccccc1)Nc1cc(-c2csc(=O)[nH]2)ccc1NS(=O)(=O)c1cccs1

IC50 [1]: 0.79 µM
SMILES: CCCC(=O)Nc1cc(NS(=O)(=O)c2cccs2)cc(-c2csc(=O)[nH]2)c1

inhibition [2]: > 50%
GI50 (HT-29): 22.5 µM
IC50 [1]: 0.8 µM
SMILES: Cc1noc(C)c1-c1ccccc1

IC50 [1]: 2.6 µM
SMILES: O=C(CCc1ccccc1)Nc1cc(-c2csc(=O)[nH]2)ccc1NS(=O)(=O)c1cccs1

IC50 [1]: 2.2 µM
SMILES: O=C(CCC1CCCCC1)Nc1cc(NS(=O)(=O)c2cccs2)cc(-c2csc(=O)[nH]2)c1

GI50 (HT-29): 47.8 µM
IC50 [1]: 3.7 µM
SMILES: O=c1[nH]c(-c2cccc(NS(=O)(=O)c3ccc(F)cc3)c2)cs1

GI50 (HT-29): 63.6 µM
IC50 [1]: 2.5 µM
SMILES: O=C(Nc1cc(-c2csc(=O)[nH]2)ccc1NS(=O)(=O)c1cccs1)C1CCCC1
